Experimental data from ChEMBL document CHEMBL1158546, “Discovery of novel and potent leukotriene B4 receptor antagonists. Part 1” (J Med Chem, 2010).
Activity calls are given as the source filed them. The calls are words filed in the database; no cut-off is given here.

Columns and labels:
[1] = Half life in Sprague-Dawley rat at 10 mg/kg, po; format: ADME, organism-based; design: dose 10 mg/kg, route oral; details: in vivo
Summary of the method: (§1)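 Rat single-dose PK, n = 3, with oral dosing at 10 mg/kg and intravenous dosing at 2.5 or 5 mg/kg.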

[2] = system: Rattus norvegicus; assay: Toxicity in rat assessed as effect on body weight at 400 mg/kg, po qd treated for 14 days; format: organism-based; design: dose 400 mg/kg, route oral; details: in vivo, 336 h
Summary of the method: (§2)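 Male Han-Wistar rats (200-230 g), n = 4 per group, were given 40 or 400 (mg/kg)/day orally for 14 days in 2% Klucel LF/0.1% Tween-80 versus vehicle. Body weight was recorded at pretreatment and on days 1, 8 and 14, and food intake weekly. Clinical chemistry was sampled on day 5 and at necropsy. Organs were formalin-fixed and H&E stained. Data are given as mean ± SD and analysed by Bartlett's test.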

[3] = system: Rattus norvegicus; assay: Toxicity in rat assessed as effect on food consumption at 400 mg/kg, po qd treated for 14 days; format: organism-based; design: dose 400 mg/kg, route oral; details: in vivo, 336 h; summary of the method: as §2
[4] = biological target: T1, Leukotriene B4 receptor 1 (Homo sapiens, UniProt Q15722); assay: Antagonist activity at FLAG-tagged human BLT1 receptor expressed in HEK293 cells assessed as inhibition of LTB4-stimulated calcium mobilization preincubated for 10 mins before LTB4 challenge; format: functional, cell-based
[5] = Half life in Sprague-Dawley rat at 5 mg/kg, iv; format: ADME, organism-based; design: dose 5 mg/kg, route intravenous; details: in vivo; summary of the method: as §1
[6] = biological target: Cytochrome P450 2D6 (Homo sapiens, UniProt P10635); assay: Inhibition of CYP2D6 fluorescence method; format: ADME
Summary of the method: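 High-throughput CYP panel covering 1A2, 2D6, 2C9, 2C19 and 3A4, using fluorogenic substrates. IC50 was determined in μM.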

[7] = Oral bioavailability in Sprague-Dawley rat at 10 mg/kg, po; format: ADME, organism-based; details: in vivo; summary of the method: as §1
[8] = system: Rattus norvegicus; assay: Hepatotoxicity in rat assessed as increase in ALT level at 400 mg/kg, po qd treated for 14 days measured after 5 days relative to control; details: in vivo, 120 h
[9] = Clearance in Sprague-Dawley rat at 5 mg/kg, iv; format: ADME, organism-based; design: dose 5 mg/kg, route intravenous; details: in vivo; summary of the method: as §1
[10] = system: Neutrophil; assay: Inhibition of LTB4-stimulated human neutrophils migration after 30 mins by using CyQuant GR fluorescent dye; format: functional, cell-based; details: Homo sapiens, Neutrophil, 0.5 h; read-out: IC50
Summary of the method: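 Human blood neutrophils (95-97% pure, isolated over Lympholyte-poly) at 5 × 10^6 cells/mL were preincubated with compound (3 × 10^-12 to 1 × 10^-6 M final) for 30 min at 37 C. Migration toward 100 ng/mL LTB4 across a polycarbonate membrane ran 90 min at 37 C. Migrated cells were lysed with CyQuant GR and read at 480/520 nm. IC50 was taken from a sigmoidal fit of % inhibition.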

[11] = system: Rattus norvegicus; assay: Toxicity in rat assessed as alkaline phosphatase level at 400 mg/kg, po qd treated for 14 days; format: organism-based; design: dose 400 mg/kg, route oral; details: in vivo, 336 h; summary of the method: as §2
[12] = system: Cynomolgus monkey; assay: Antiinflammatory activity against ascaris suum antigen-evoked increase in neutrophils at bronchoalveolar lavage in cynomolgus monkey at 10 mg/kg, po after 1 hr treated before LTB4 challenge; format: functional, organism-based; design: dose 10 mg/kg; details: Macaca fascicularis, in the assay text read “before Ascaris suum antigen challenge” for “before LTB4 challenge”
Summary of the method: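 Male cynomolgus monkeys (4-10 kg) naturally hypersensitive to Ascaris suum had baseline BAL 24 h before challenge. They were dosed orally with 10 mg/kg in 15% Labrasol in PEG. One hour later, under ketamine/xylazine, they received antigen aerosol for 90 s by endotracheal tube. BAL neutrophil percentage came from 300-cell LeukoStat differentials, with hemocytometer totals. Analysis by two-way ANOVA/Bonferroni; 3-21 animals per group.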

[13] = biological target: T2, Leukotriene B4 receptor 2 (Homo sapiens, UniProt Q9NPC1); assay: Antagonist activity at FLAG-tagged human BLT2 receptor expressed in HEK293 cells assessed as inhibition of LTB4-stimulated calcium mobilization preincubated for 10 mins before LTB4 challenge; format: functional, cell-based
T2 sequence (Q9NPC1 whole entry): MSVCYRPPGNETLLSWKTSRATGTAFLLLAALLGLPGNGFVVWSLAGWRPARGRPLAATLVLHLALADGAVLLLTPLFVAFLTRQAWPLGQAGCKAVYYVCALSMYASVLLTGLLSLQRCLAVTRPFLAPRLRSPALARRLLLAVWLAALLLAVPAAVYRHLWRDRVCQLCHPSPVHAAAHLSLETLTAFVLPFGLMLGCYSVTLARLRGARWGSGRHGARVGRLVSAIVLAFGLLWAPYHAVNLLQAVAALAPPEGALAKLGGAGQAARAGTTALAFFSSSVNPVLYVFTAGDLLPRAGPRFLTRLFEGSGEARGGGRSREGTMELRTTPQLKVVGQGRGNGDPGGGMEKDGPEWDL

[14] = biological target: Cytochrome P450 2C9 (Homo sapiens, UniProt P11712); assay: Inhibition of CYP2C9 fluorescence method; format: ADME
[15] = system: Rattus norvegicus; assay: Toxicity in rat assessed as alkaline phosphatase level at 40 mg/kg, po qd treated for 14 days; format: organism-based; design: dose 40 mg/kg, route oral; details: in vivo, 336 h; summary of the method: as §2
[16] = biological target: T1, Leukotriene B4 receptor 1; assay: Antagonist activity at BLT1 receptor expressed in human HL60 cells assessed as inhibition of LTB4-stimulated calcium flux after 30 mins; format: functional, cell-based, HL-60; details: read-out: IC50
Summary of the method: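 HL-60 cells grown in RPMI-1640 with 20% FBS were plated at 2.0 × 10^5 cells/ml with 1 μM retinoic acid. They were dye-loaded in HBSS/20 mM HEPES/5 mM probenecid (0.05% BSA in the replacement buffer) for 1 h at 37 C. Compound (5 × 10^-11 to 3 × 10^-6 M final) was added for 30 min at room temperature, then 0.5 μM LTB4. Fluorescence was read every 1.5 s for 100 s and peak increase scored as % inhibition versus DMSO control.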

[17] = Volume of distribution at steady state in Sprague-Dawley rat at 5 mg/kg, iv; format: ADME, organism-based; design: dose 5 mg/kg, route intravenous; details: in vivo, read-out: Vdss; summary of the method: as §1
[18] = system: Cavia porcellus; assay: Antiinflammatory activity against LTB4-evoked eosinophilic pulmonary inflammation in Hartley guinea pig at 10 mg/kg, po after 1 hr treated before LTB4 challenge; format: functional, organism-based; design: dose 10 mg/kg
Summary of the method: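 Male Hartley guinea pigs (250-350 g) were dosed orally with 10 mg/kg in 2% Klucel LF/0.1% Tween-80. One hour later they were exposed to 10 μg/mL LTB4 aerosol for 20 min. BAL (3 × 5 mL HBSS) was done 2 h after challenge under pentobarbital. Cells were counted, and differentials of at least 300 cells were taken on Wright-stained cytospins. Analysis by two-way ANOVA/Bonferroni; 4-20 animals per group.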

[19] = Cmax in Sprague-Dawley rat at 10 mg/kg, po; format: ADME, organism-based; design: dose 10 mg/kg, route oral; details: in vivo; summary of the method: as §1
[20] = system: Rattus norvegicus; assay: Hepatotoxicity in rat assessed as increase in ALT level at 400 mg/kg, po qd treated after 15 days; format: toxicity, organism-based; design: dose 400 mg/kg, route oral; details: in vivo, 360 h; summary of the method: as §2
[21] = system: Rattus norvegicus; assay: Toxicity in rat assessed as aspartate aminotransferase level at 40 mg/kg, po qd treated for 14 days; format: organism-based; design: dose 40 mg/kg, route oral; details: in vivo, 336 h; summary of the method: as §2
[22] = system: Rattus norvegicus; assay: Toxicity in rat assessed as aspartate aminotransferase level at 400 mg/kg, po qd treated for 14 days; format: organism-based; design: dose 400 mg/kg, route oral; details: in vivo, 336 h; summary of the method: as §2

T1 sequence (Q15722 whole entry): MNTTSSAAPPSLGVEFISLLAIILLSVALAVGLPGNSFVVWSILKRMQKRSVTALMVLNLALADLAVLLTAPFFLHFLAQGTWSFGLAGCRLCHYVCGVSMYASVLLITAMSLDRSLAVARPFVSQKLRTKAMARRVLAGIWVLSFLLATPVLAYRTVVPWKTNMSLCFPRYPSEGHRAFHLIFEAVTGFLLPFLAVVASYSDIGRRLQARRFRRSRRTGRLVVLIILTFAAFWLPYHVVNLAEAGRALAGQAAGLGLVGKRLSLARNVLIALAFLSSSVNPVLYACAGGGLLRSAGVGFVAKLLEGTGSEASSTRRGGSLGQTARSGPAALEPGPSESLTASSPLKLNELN
Sequence of Cytochrome P450 2C9 (P11712 whole entry): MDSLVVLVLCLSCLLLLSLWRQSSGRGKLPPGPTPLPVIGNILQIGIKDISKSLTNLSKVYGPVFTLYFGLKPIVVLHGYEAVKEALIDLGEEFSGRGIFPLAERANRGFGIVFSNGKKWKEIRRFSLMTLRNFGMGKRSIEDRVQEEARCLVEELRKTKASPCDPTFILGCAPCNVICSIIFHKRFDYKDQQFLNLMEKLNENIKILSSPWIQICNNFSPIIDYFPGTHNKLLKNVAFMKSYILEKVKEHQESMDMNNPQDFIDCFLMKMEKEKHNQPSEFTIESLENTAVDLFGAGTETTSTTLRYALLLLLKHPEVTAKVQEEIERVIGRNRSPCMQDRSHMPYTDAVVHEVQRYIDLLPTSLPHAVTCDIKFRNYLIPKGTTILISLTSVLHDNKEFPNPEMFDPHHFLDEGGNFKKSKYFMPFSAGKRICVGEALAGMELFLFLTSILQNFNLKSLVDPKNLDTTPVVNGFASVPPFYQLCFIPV
Sequence of Cytochrome P450 2D6 (P10635 whole entry): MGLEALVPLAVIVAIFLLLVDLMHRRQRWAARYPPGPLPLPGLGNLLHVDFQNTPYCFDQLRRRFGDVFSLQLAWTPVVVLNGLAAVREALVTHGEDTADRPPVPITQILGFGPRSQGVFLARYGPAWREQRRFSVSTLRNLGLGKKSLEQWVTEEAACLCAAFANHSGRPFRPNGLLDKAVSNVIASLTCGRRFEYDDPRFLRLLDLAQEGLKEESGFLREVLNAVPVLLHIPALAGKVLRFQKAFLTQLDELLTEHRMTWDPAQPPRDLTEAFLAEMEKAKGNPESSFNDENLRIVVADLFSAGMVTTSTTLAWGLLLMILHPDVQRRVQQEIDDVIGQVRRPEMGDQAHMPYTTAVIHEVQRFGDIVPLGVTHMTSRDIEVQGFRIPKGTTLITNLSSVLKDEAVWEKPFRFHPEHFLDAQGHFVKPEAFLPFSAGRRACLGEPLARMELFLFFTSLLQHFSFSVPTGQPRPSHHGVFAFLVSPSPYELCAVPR

SMILES	half-life [1] [h]	Activity [2]	Activity [3]	IC50 [4] [nM]	half-life [5] [h]	IC50 [6] [nM]	bioavailability [7] [%]	Activity [8] [%]	clearance [9] [mL/min/kg]	IC50 [10] [nM]	Activity [11]	Activity [12]	IC50 [13] [nM]	IC50 [14] [nM]	Activity [15]	IC50 [16] [nM]	Vd [17] [L/kg]	Activity [18]	Cmax [19] [µM]	Activity [20] [IU/L]	other results
O=C(O)CCCOc1cccc(CCCCCCOc2cc(-c3cccc(F)c3)cc(-c3ccc4c(c3)OCO4)c2)c1CCC(=O)O	3.1	Non-toxic	Non-toxic	129	2.4	> 7500	88	53	11.6	3.68	Non-toxic	Active	194	> 25000	Non-toxic	1.19	0.98	Active	2.25	121	Activity [21]: Non-toxic; Activity [22]: Non-toxic
O=C(O)CCCOc1cccc(CCCCCCOc2cc(-c3ccsc3)cc(-c3ccc4c(c3)OCO4)c2)c1CCC(=O)O	2.7	Non-toxic	Non-toxic	114	2.1	> 7500	70	29	5.47	0.1	Non-toxic	Active	164	3900	Non-toxic	0.44	0.22	Active	6.21	125	Activity [21]: Non-toxic; Activity [22]: Non-toxic
